ChEMBL document CHEMBL1149447, “Synthesis of 2,5-thiazole butanoic acids as potent and selective alpha(v)beta3 integrin receptor antagonists with improved oral pharmacokinetic properties” (Bioorg Med Chem Lett, 2006)

Legend:
Integrin alpha-V/beta-3 = Integrin alpha-V/beta-3 (Homo sapiens, UniProt P05106+P06756); test: Inhibition of Integrin alphaV Beta3 receptor by solid-phase receptor binding assay; format: protein-complex assay
[1] = Half life in rat; format: ADME, organism-based; details: in vivo
Outline: (§1)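 Rats were given the compound both orally and intravenously. Oral and IV AUC are each normalized to dose (µg h/ml per mg/kg). The same rat study also reports oral bioavailability (%F), half-life (h), Cmax (µg/mL), clearance (mL/min/kg) and terminal volume Vz (mL/kg).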

[2] = Bioavailability in rat; format: ADME, organism-based; details: in vivo; outline: as §1
Rattus norvegicus [3] = test: AUC/dose(mg/kg) in orally dosed rat; format: ADME, organism-based, Plasma; details: in vivo, po; outline: as §1
[4] = target: Integrin alpha-IIb/beta-3 (Homo sapiens, UniProt P05106+P08514); test: Inhibition of Integrin alphaIIb Beta3 receptor by solid-phase receptor binding assay; format: protein-complex assay
Rattus norvegicus [5] = test: AUC/dose(mg/kg) in iv dosed rat; format: ADME, organism-based, Plasma; details: in vivo; outline: as §1
[6] = Clearance in rat; format: ADME, organism-based; details: in vivo; outline: as §1
[7] = Cmax in rat; format: ADME, organism-based; details: in vivo; outline: as §1
[8] = Volume of distribution in rat; format: ADME, organism-based; details: in vivo, read-out: Vdss; outline: as §1
Integrin alpha-V/beta-6 = Integrin alpha-V/beta-6 (Homo sapiens, UniProt P06756+P18564); test: Inhibition of Integrin alphaV Beta6 receptor in HT29 cells by solid-phase receptor binding assay; format: cell-based, HT-29
[9] = Bioavailability in cynomonkey; format: ADME, organism-based, Macaca fascicularis; details: cynomolgus monkey, in vivo
[10] = Bioavailability in dog; format: ADME, organism-based, Canis lupus familiaris; details: in vivo
[11] = Half life in cynomonkey; format: ADME, organism-based, Macaca fascicularis; details: cynomolgus monkey, in vivo
[12] = Half life in dog; format: ADME, organism-based, Canis lupus familiaris; details: in vivo

Chain of Integrin alpha-V/beta-3 (P05106 27-788 limits assumed): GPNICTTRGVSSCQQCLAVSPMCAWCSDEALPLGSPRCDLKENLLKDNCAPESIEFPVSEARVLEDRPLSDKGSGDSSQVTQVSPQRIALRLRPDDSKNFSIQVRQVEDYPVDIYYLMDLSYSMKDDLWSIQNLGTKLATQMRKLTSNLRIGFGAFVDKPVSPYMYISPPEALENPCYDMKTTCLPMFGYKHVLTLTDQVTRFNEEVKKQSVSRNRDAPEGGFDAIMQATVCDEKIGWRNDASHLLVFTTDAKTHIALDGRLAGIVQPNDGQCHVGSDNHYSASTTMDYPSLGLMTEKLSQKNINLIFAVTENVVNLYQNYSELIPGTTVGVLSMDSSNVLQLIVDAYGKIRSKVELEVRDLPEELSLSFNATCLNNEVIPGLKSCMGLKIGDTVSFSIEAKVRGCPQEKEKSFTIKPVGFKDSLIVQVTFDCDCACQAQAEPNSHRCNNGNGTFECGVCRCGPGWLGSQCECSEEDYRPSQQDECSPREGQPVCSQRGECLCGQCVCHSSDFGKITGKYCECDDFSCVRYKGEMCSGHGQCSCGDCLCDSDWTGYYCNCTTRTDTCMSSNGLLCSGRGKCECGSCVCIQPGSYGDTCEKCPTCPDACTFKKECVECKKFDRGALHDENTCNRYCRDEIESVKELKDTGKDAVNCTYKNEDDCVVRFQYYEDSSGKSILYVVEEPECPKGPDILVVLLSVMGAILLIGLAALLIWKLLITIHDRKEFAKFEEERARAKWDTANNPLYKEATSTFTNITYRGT
Chain of Integrin alpha-V/beta-3 (P06756 31-889 limits assumed): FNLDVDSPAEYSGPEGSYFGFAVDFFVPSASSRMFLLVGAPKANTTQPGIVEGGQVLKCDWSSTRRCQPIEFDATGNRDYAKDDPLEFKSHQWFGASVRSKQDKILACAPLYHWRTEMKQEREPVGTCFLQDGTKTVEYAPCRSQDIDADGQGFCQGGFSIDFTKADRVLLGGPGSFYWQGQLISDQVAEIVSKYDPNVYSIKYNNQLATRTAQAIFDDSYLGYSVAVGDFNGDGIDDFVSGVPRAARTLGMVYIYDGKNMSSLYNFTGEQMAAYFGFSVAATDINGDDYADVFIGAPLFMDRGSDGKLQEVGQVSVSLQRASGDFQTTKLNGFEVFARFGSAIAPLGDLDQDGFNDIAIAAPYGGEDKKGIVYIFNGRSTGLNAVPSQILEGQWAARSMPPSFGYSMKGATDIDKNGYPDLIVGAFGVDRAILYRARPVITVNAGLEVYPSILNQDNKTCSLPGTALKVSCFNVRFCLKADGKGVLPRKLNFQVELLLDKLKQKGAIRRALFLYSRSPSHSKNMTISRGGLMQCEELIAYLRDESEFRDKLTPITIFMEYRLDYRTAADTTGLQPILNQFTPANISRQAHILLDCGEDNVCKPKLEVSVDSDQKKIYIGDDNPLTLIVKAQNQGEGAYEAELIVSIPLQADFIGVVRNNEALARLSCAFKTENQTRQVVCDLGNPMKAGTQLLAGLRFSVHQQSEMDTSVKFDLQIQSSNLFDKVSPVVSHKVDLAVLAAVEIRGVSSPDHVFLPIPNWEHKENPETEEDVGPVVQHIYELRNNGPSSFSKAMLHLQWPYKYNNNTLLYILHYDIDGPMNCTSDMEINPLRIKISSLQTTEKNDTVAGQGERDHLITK
Chain of Integrin alpha-V/beta-3 (P06756 891-1048 limits assumed): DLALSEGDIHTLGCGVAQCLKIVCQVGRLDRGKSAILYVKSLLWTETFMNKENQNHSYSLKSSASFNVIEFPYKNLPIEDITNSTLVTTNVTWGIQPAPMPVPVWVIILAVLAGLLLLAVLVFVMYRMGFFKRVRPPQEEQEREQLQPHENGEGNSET
Chain of Integrin alpha-IIb/beta-3 (P05106 27-788 limits assumed): as the sequence (P05106 27-788 limits assumed) above
Chain of Integrin alpha-IIb/beta-3 (P08514 32-887 limits assumed): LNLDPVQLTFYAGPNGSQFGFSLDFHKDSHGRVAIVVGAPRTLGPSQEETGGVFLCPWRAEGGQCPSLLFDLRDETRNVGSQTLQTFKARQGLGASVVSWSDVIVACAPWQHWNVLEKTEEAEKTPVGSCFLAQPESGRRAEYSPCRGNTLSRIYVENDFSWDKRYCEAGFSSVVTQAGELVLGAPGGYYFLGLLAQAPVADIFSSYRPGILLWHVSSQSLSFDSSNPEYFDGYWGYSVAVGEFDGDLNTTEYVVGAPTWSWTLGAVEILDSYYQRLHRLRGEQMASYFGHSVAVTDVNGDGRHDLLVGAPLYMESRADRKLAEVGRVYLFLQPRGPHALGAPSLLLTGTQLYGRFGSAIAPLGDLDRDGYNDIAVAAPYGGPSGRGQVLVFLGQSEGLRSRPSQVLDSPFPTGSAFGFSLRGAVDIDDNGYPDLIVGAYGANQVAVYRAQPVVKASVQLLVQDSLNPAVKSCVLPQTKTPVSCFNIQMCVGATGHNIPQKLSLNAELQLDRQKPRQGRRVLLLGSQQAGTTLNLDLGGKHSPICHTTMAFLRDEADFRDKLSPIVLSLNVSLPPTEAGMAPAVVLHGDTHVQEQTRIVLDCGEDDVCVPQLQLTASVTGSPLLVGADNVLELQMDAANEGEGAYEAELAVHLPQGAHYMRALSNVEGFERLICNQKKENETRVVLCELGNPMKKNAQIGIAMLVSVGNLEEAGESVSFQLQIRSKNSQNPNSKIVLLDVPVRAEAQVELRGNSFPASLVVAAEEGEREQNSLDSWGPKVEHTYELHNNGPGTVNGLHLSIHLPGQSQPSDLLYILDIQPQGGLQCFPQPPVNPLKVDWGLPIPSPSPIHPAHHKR
Chain of Integrin alpha-IIb/beta-3 (P08514 891-1039 limits assumed): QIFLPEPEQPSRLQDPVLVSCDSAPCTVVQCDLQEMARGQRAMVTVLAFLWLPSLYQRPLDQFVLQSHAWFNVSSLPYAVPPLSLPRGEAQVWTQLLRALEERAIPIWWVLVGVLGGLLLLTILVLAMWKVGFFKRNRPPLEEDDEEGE
Chain of Integrin alpha-V/beta-6 (P06756 31-889 limits assumed): as the sequence (P06756 31-889 limits assumed) above
Chain of Integrin alpha-V/beta-6 (P06756 891-1048 limits assumed): as the sequence (P06756 891-1048 limits assumed) above
Chain of Integrin alpha-V/beta-6 (P18564 22-788 limits assumed): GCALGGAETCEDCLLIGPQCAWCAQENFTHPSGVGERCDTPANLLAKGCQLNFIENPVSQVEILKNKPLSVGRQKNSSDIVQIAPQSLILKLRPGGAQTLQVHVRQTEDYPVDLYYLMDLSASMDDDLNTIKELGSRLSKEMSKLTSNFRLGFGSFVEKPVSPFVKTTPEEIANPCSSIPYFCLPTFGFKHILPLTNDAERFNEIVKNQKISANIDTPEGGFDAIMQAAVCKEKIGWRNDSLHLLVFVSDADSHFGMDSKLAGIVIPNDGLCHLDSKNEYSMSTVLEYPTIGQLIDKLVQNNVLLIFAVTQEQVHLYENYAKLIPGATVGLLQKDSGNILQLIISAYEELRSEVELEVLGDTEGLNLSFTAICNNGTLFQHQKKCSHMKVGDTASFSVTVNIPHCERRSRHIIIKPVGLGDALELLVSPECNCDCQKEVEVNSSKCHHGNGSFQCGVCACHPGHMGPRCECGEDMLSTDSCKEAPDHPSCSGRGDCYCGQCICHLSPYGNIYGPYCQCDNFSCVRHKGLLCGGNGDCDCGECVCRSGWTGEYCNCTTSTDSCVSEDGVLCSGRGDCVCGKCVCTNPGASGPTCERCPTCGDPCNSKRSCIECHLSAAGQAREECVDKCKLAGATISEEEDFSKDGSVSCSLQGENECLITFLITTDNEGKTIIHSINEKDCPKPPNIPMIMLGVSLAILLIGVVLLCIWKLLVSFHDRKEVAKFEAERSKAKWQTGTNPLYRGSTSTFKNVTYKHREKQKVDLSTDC

Row | SMILES | IC50 (Integrin alpha-V/beta-3) | half-life [1] | bioavailability [2] | AUC/dose (Rattus norvegicus [3]) | IC50 [4] | AUC/dose (Rattus norvegicus [5]) | clearance [6] | Cmax [7] | Vd [8] | IC50 (Integrin alpha-V/beta-6) | further results
1 | COc1ccc(C(CC(=O)O)Cc2csc(CCCCNc3cc(N4CCSCC4)ccn3)n2)cn1 (configuration not stated) | 3.73 nM |  |  |  |  |  |  |  |  |  | 
2 | COc1ccc(C(CC(=O)O)Cc2csc(CCCCNc3cc(N4CCCC4)ccn3)n2)cn1 (configuration not stated) | 3 nM |  |  |  |  |  |  |  |  |  | 
3 | COc1cc(OC)cc(C(CC(=O)O)Cc2csc(CCCc3ccc4c(n3)NCCC4)n2)c1 (configuration not stated) | 1.54 nM | 366 min | 98% | 2.2 µg·h/mL | 350 nM | 2.2 µg·h/mL | 7.3 mL/min/kg | 6100 ng/mL | 2.04 L/kg | 1740 nM | 
4 | COc1ccc(C(CC(=O)O)Cc2csc(CCCc3ccc4c(n3)NCCC4)n2)cn1 (configuration not stated) | 1.23 nM | 378 min | > 100% | 1.6 µg·h/mL |  | 1.4 µg·h/mL | 12.3 mL/min/kg | 6600 ng/mL | 2.95 L/kg | 1320 nM | 
5 | CN1CCNc2nc(CCCc3nc(CC(CC(=O)O)c4ccc5c(c4)OCO5)cs3)ccc21 (configuration not stated) | 0.61 nM |  |  |  |  |  |  |  |  |  | 
6 | Cc1ccc(C(CC(=O)O)Cc2csc(CCCc3ccc4c(n3)NCCC4)n2)cc1 (configuration not stated) | 11.1 nM |  |  |  | 2000 nM |  |  |  |  | 5060 nM | 
7 | O=C(O)C[C@H](Cc1csc(CCCc2ccc3c(n2)NCCC3)n1)c1ccc2c(c1)OCO2 |  |  |  |  |  |  |  |  |  |  | bioavailability [9]: 64%; bioavailability [10]: 60%; half-life [11]: 672 min; half-life [12]: 780 min
8 | O=C(O)CC(Cc1csc(CCCc2ccc3c(n2)NCCC3)n1)c1ccc2c(c1)OCO2 (configuration not stated) | 1.18 nM | 420 min | > 100% | 6.8 µg·h/mL | 263 nM | 5.2 µg·h/mL | 3.3 mL/min/kg | 19600 ng/mL | 0.897 L/kg | 2390 nM | 
9 | COc1ccc(C(CC(=O)O)Cc2csc(CCCCNc3cc(N4CCOCC4)ccn3)n2)cn1 (configuration not stated) | 3.54 nM |  |  |  |  |  |  |  |  |  | 
10 | O=C(O)CC(Cc1csc(CCCc2ccc3c(n2)NCCC3)n1)c1cnc(-c2ccccc2)s1 (configuration not stated) | 1.77 nM |  |  |  | 252 nM |  |  |  |  | 2670 nM | 
11 | O=C(O)CC(Cc1nc(CCCc2ccc3c(n2)NCCC3)no1)c1ccc2c(c1)OCO2 (racemic) |  | 84 min | 95% | 1.5 µg·h/mL |  | 1.6 µg·h/mL | 10.9 mL/min/kg | 12000 ng/mL | 0.733 L/kg |  | 

Now from value to compound, other results behind:

Row | IC50 (Integrin alpha-V/beta-3) | half-life [1] | bioavailability [2] | AUC/dose (Rattus norvegicus [3]) | IC50 [4] | AUC/dose (Rattus norvegicus [5]) | clearance [6] | Cmax [7] | Vd [8] | IC50 (Integrin alpha-V/beta-6) | SMILES | further results
12 | 2.17 nM | 258 min | 95% | 1.8 µg·h/mL | 405 nM | 1.9 µg·h/mL | 9 mL/min/kg | 9100 ng/mL | 1.29 L/kg | 3260 nM | COc1ccc(C(CC(=O)O)Cc2csc(CCCc3ccc4c(n3)NCCC4)n2)cc1F (configuration not stated) | 
13 | 1.26 nM |  |  |  |  |  |  |  |  |  | O=C(O)C[C@H](Cc1csc(CCCCNc2cc(N3CCCC3)ccn2)n1)c1ccc2c(c1)OCO2 | 
14 | 1.7 nM |  |  |  |  |  |  |  |  |  | O=C(O)C[C@H](Cc1csc(CCCCNc2cc(N3CCSCC3)ccn2)n1)c1ccc2c(c1)OCO2 | 
15 | 1.2 nM | 426 min | 90% | 1.7 µg·h/mL |  | 1.9 µg·h/mL | 8.7 mL/min/kg | 3000 ng/mL | 2.68 L/kg | 841 nM | COCc1ncc(C(CC(=O)O)Cc2csc(CCCc3ccc4c(n3)NCCC4)n2)s1 (configuration not stated) | 
16 | 2.8 nM |  |  |  | 559 nM |  |  |  |  | 1310 nM | O=C(O)CC(Cc1csc(CCCc2ccc3c(n2)NCCC3)n1)c1cccc(F)c1 (configuration not stated) | 
17 | 2.82 nM |  |  |  | 95.1 nM |  |  |  |  | > 10000 nM | Cc1nc2cc(C(CC(=O)O)Cc3csc(CCCc4ccc5c(n4)NCCC5)n3)ccc2s1 (configuration not stated) | 
18 | 1.24 nM |  |  |  |  |  |  |  |  |  | COc1ccc(C(CC(=O)O)Cc2csc(CCCc3ccc4c(n3)NCCN4C)n2)cn1 (configuration not stated) | 
19 | 1.22 nM | 204 min | > 100% | 2.5 µg·h/mL |  | 2.4 µg·h/mL | 6.8 mL/min/kg | 22000 ng/mL | 1.02 L/kg | 313 nM | O=C(O)CC(Cc1csc(CCCc2ccc3c(n2)NCCC3)n1)c1cnc(C2CC2)s1 (configuration not stated) | 
20 | 3.81 nM |  |  |  | 636 nM |  |  |  |  | 2440 nM | O=C(O)CC(Cc1csc(CCCc2ccc3c(n2)NCCC3)n1)c1ccc(Cl)cc1 (configuration not stated) | 
21 | 2.09 nM |  |  |  | 559 nM |  |  |  |  | 4300 nM | O=C(O)CC(Cc1csc(CCCc2ccc3c(n2)NCCC3)n1)c1cnc(-c2ccc(Cl)cc2)s1 (configuration not stated) | 
22 | 1.56 nM |  |  |  |  |  |  |  |  |  | O=C(O)C[C@H](Cc1csc(CCCCNc2cc(N3CCOCC3)ccn2)n1)c1ccc2c(c1)OCO2 | 
23 | 3.49 nM |  |  |  | 484 nM |  |  |  |  | 2120 nM | O=C(O)CC(Cc1csc(CCCc2ccc3c(n2)NCCC3)n1)c1ccc(F)c(F)c1 (configuration not stated) | 
